Compound activity from PubChem BioAssay.
In the library only some 2.3% were active in any assay of this set; here they are far more common.
Rpn11 inh: inhibitors of human proteasome Rpn11; O00487; human 26S proteasome, Ub4-pepOG fluorescence polarization; 20S core pre-blocked with epoxomicin; calls only at 20 µM; 0.59% of 360,000 active;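 active = inhibition at 20 µM, scaled to each plate's controls, above about 33%, limit read from the data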
Target sequence (O00487 whole entry, looked up): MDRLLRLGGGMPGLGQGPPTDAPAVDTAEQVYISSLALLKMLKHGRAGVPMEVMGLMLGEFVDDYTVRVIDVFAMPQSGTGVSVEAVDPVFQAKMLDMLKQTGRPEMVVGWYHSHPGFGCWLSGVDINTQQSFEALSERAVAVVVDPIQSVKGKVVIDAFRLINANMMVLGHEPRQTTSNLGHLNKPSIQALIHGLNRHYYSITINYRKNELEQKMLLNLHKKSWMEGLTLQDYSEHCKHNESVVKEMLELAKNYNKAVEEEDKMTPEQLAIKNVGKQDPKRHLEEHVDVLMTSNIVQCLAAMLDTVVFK
TPT1 inhibitor: blocks Candida albicans tRNA 2'-phosphotransferase | inhibition, % at 5 µM | 0.81% of 300,000 active | AID 1962 | recombinant caTPT1, FP RNA substrate dephosphorylation;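 active = inhibition above the mean of all tested compounds plus 3 SD, set per screening campaign, cut at about 24% in these data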
CSN deneddyl inh: CSN deneddylation inhibition | Q92905 | Purified CSN, SCF-Nedd8-OG deneddylation, fluorescence polarization | inhibition, % at 12.5 µM | 0.38% of 360,000 active | AID 651999;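 active = pattern-corrected inhibition above about 35%, with an unprinted fluorescence ratio check between 0.5 and 1.5, limit read from the data, passing the limit was not always enough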
Target sequence (Q92905 whole entry, looked up, one chain of several): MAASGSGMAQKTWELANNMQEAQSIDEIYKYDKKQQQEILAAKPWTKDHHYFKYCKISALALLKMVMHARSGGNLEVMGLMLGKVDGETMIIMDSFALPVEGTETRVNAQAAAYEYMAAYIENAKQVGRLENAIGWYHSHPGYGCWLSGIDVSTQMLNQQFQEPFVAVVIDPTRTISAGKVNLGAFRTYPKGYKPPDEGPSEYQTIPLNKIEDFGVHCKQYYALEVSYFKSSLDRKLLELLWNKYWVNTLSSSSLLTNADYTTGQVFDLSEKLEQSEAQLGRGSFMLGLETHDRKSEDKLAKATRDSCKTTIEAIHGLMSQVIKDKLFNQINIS
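Assay system: Purified human Csn5 enzyme expressed in HEK293T cells | Amount: Enzyme 0.24 nM | Measured by: Fluorescence polarization readout | Medium: Tris/NaCl/DTT buffer, pH 7.5 | Compound dosing: One concentration, 12.5 µM, 0.25% DMSO | Times: 90 min incubation of compound, enzyme and substrate at room temperature | Control set: no-enzyme wells high, enzyme-with-substrate wells low | Read-out: % inhibition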
CRFR2-BP antag: blocks CRF-induced signaling of the CRF-BP/CRF-R2 complex; inhibition, % at 11.8 µM; 0.59% of 350,000 active; HEK293 CRF-R2/CRF-BP, CRF-induced calcium fluorescence;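 active = inhibition of the ligand-induced calcium signal above about 50% at the single tested concentration, limit read from the data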
HNF4A DNA FP: change in binding of human HNF4 alpha to DNA. activity change, % at 10 µM. 0.3% of 360,000 active. HNF4a-FITC DNA binding, fluorescence polarization, 1 h. AID 1224865; in the data active = activity change above about 30%, passing the limit was not always enough
CRFBP-R2 agonist: agonists of human CRF-binding protein/CRF-R2 receptor complex; HEK293 CRF-R2/CRF-BP, calcium dye fluorescence (FLIPR); percent of saturating CRF peptide response; activation, % at 13.2 µM; 0.46% of 350,000 active; AID 588473;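 active = activation of at least 50%, plus an integration ratio under a set limit after plate pattern correction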
Rpn11 confirm: confirmation of human proteasome Rpn11 inhibitors; purified human 26S proteasome, Ub4-pepOG fluorescence polarization; proteasome pretreated with epoxomicin; 29% of 1,900 active; shares compounds with Rpn11 inh; inhibition, % at 20 µM
MMP-2 inh: MMP-2 (human) inhibition counter-screen | shares compounds with Rpn11 inh | AID 602330 | recombinant MMP-2, FRET peptide cleavage fluorescence | inhibition, % at 20 µM | 4% of 1,900 active;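 note: human MMP-2 activated beforehand with APMA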
Thrombin FP: blocks bovine thrombin, flagging nonselective RPN11 hits | shares compounds with Rpn11 inh | bovine thrombin cleavage of Ub4-pepOG, fluorescence polarization | inhibition, % at 20 µM | 13% of 1,900 active;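 active = mean inhibition at least 40% at 20 µM, or signal 3 deviations below plate average, so some actives read negative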
Large screens that a line does not name were inactive (follow-up assays come after a bar, where shown). Cut-off read from the data, not from the text of the source, unless noted: active = inhibition above about 40%; inactive = the rest.

O=S(=O)(Nc1nc2ccccc2nc1Nc1ccc2c(c1)OCO2)c1ccc(F)cc1	Rpn11 inh active | Rpn11 confirm inactive | MMP-2 inh inactive | Thrombin FP inactive
CC(NC(=O)C1CCN(Cc2ccc(Oc3ccccc3)cc2)CC1)c1cccc2ccccc12 (stereo unspecified)	none (no result: TPT1 inhibitor, CRFR2-BP antag, CRFBP-R2 agonist)
O=C1N=C(N2CCOCC2)SC1=Cc1ccco1	none (no result: TPT1 inhibitor)
CCOC(=O)c1sc2nc(CN3CCN(c4cccc(C(F)(F)F)c4)CC3)[nH]c(=O)c2c1C	Rpn11 inh active | Rpn11 confirm inactive | MMP-2 inh inactive | Thrombin FP inactive
Cc1cc(C)cc(NC(=O)Cn2nnc(C(=O)NCc3ccc4c(c3)OCO4)c2N)c1	Rpn11 inh active | Rpn11 confirm 101 | MMP-2 inh inactive | Thrombin FP inactive
CC1CCCC(C)N1C(=O)CSc1nccc(=O)[nH]1 (stereo unspecified)	none
Nc1nc(SCC(=O)NCC2CCCO2)[nH]c(=O)c1NC(=O)c1ccc(F)c(F)c1 (stereo unspecified)	none
CCCCCN(C(=O)CCC(=O)OCC(=O)N(C)c1ccccc1)c1c(N)n(CCCC)c(=O)[nH]c1=O	none
COc1ccc(-c2ccc3c(c2)O/C(=C\c2ccsc2)C3=O)cn1	Rpn11 inh active (no result: TPT1 inhibitor) | Rpn11 confirm inactive | MMP-2 inh inactive | Thrombin FP inactive
CCCC(=O)NNC(=O)c1c(O)c2ccccc2[nH]c1=O	none
COCC(C)n1c(SCC(=O)NC(=O)NCc2ccccc2)nc2ccccc2c1=O (stereo unspecified)	none (no result: TPT1 inhibitor)
CC(=O)C1=C(O)C2(C)c3c(O)c(C)c(O)c(C(C)=O)c3OC2CC1=O (stereo unspecified)	Rpn11 inh active, HNF4A DNA FP 51.3 (no result: TPT1 inhibitor) | Rpn11 confirm 69.2 | MMP-2 inh inactive | Thrombin FP 90.7
COC(=O)c1ccc(NC(=O)CCN2CCN(c3ccccc3)CC2)cc1	Rpn11 inh active | Rpn11 confirm inactive | MMP-2 inh inactive | Thrombin FP inactive
C#CCOCCOCCOCCNc1nc(N2CCN(C(=O)CCCCCCCCCCNC(=O)Cn3cc(C[C@@H](C)O)nn3)CC2)nc(N2CCN(C(=O)CCCCCCCCCCNC(=O)Cn3cc(C[C@@H](C)O)nn3)CC2)n1	none
COc1cc2cnc(-c3ccccc3)c(C(=O)c3ccc(OCc4ccccc4)cc3)c2cc1OC	none (no result: TPT1 inhibitor)
O=C(N/N=C/c1ccccc1)c1ccc(CN2C(=O)c3cccc4cccc2c34)cc1	Rpn11 inh active | Rpn11 confirm 199 | MMP-2 inh inactive | Thrombin FP inactive
Cn1nnnc1Sc1c(Cl)cccc1[N+](=O)[O-]	none
COc1cc(/C=C2/SC(=Nc3ccc(O)cc3)NC2=O)ccc1O	Rpn11 inh active | Rpn11 confirm 69.9 | MMP-2 inh inactive | Thrombin FP 63.9
O=C(Nc1c[nH]c(=O)[nH]c1=O)c1ccc2c(c1)C(=O)N(c1cccc([N+](=O)[O-])c1)C2=O	Rpn11 inh active (no result: TPT1 inhibitor) | Rpn11 confirm inactive | MMP-2 inh inactive | Thrombin FP inactive
Cc1cc(SCC(=O)NC2CC2)nc2ccccc12	none (no result: TPT1 inhibitor)
CCc1c(O)nc(SCC(=O)Nc2ccc(C)cc2)n(C2CCCCC2)c1=O	Rpn11 inh active | Rpn11 confirm 42 | MMP-2 inh inactive | Thrombin FP inactive
COc1ccc(/C=N/Nc2ncnc3c2[nH]c2ccccc23)c(OC)c1OC	none
CCOC(=O)c1c(NC(=O)C(=O)N/N=C/c2ccc(OCC)cc2)sc2c1CCCCC2	none
COc1cc(-c2nc(-c3ccc(NC(=O)c4ccc5c(c4)OCO5)cc3)no2)cc(OC)c1OC	none
O=C(COC(=O)c1ccc(O)cc1)Nc1ccc(N2CCCCC2)cc1	Rpn11 inh active | Rpn11 confirm inactive | MMP-2 inh inactive | Thrombin FP inactive
O=C1/C(=C/c2cccc(Cl)c2)CSc2sccc21	none
Cc1nn(-c2ccccc2)c(Cl)c1/C=N/NC(=O)c1cccc(S(=O)(=O)N2CCCC2)c1	Rpn11 inh active | Rpn11 confirm inactive | MMP-2 inh inactive | Thrombin FP inactive
Nc1c(C(=O)Nc2ccccc2)sc2nc(-c3ccco3)ccc12	none
COc1ccc(-n2nc3c(N4CCC(C(=O)NCc5ccccc5C)CC4)nnc(C)c3c2C)cc1	Rpn11 inh active, CSN deneddyl inh 117 | Rpn11 confirm inactive | MMP-2 inh inactive | Thrombin FP inactive
Cc1cc(C)n(-c2ccc(C(=O)OCC(=O)NC(c3ccccc3)c3ccccc3)cc2)n1	none
COc1cc(OC)cc(C(=O)NC(C(=O)Nc2ccc3nc(C)sc3c2)C(C)C)c1 (stereo unspecified)	none (no result: TPT1 inhibitor)
CCN(CC)S(=O)(=O)c1cc(C)ccc1SC	Rpn11 inh active | Rpn11 confirm inactive | MMP-2 inh inactive | Thrombin FP inactive
CC1Nc2ncnc(N3CCc4ccccc4C3)c2N(Cc2ccc(Br)cc2)C1=O (stereo unspecified)	none
CCCC(=O)NC(c1ccco1)c1cc(Cl)c2cccnc2c1O (stereo unspecified)	Rpn11 inh active | Rpn11 confirm inactive | MMP-2 inh inactive | Thrombin FP inactive
CCCCCCCCCCCCCCCC[N+](C)(C)Cc1ccc(F)cc1	Rpn11 inh active (no result: TPT1 inhibitor) | Rpn11 confirm 88.0 | MMP-2 inh inactive | Thrombin FP inactive
COC(=O)c1ccc(C23CC4(C2)[C@H](CN(Cc2cccnc2)[C@@H]4c2ccccc2)C3c2ccccc2)cc1 (stereo partly specified)	Rpn11 inh active | Rpn11 confirm inactive | MMP-2 inh inactive | Thrombin FP inactive
COc1ccc(C(=O)c2ccc(-c3ccc(OC)cc3)nc2)cc1	none (no result: TPT1 inhibitor)
CC(=O)N1CCc2cc(N=NC3=C(O)CCCC3=O)ccc21	Rpn11 inh active, HNF4A DNA FP 43 | Rpn11 confirm 51 | MMP-2 inh inactive | Thrombin FP inactive
FC(F)(F)C(F)(F)C(F)(F)c1nnc2ccc(N3CCOCC3)nn12	Rpn11 inh active | Rpn11 confirm inactive | MMP-2 inh inactive | Thrombin FP inactive
O=C1c2ccccc2/C(=C\c2ccc(Br)s2)N1c1ccccc1	Rpn11 inh active (no result: TPT1 inhibitor) | Rpn11 confirm inactive | MMP-2 inh inactive | Thrombin FP inactive
CS(=O)(=O)N1CCN(c2ccc([N+](=O)[O-])c(NCc3ccccc3)c2)CC1	none
Cc1ccc(-n2nc3c(N4CCC(C(=O)NCCc5ccccc5C)CC4)nnc(C)c3c2C)cc1	none
CN1/C(=C\C=N\NC(=O)c2ccc(O)cc2)C(C)(C)c2ccccc21	Rpn11 inh active, HNF4A DNA FP 38.4 | Rpn11 confirm inactive | MMP-2 inh inactive | Thrombin FP inactive
